Source: ChEMBL document CHEMBL1800074, “Novel quinoxaline derivatives for in vivo imaging of β-amyloid plaques in the brain” (Bioorg Med Chem Lett, 2011)
Activity calls are given as the source filed them. The rule behind the calls is not given here.

Tests used:
Kidney [1] = experiment: Biodistribution in ddY mouse kidney at 37 KBq/100 ul, iv after 60 mins by gamma counting; format: ADME, organism-based; details: in vivo, 1 h
How it was run: (§1)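 Normal ddY mice got an iv injection of the 125I-labelled ligand (no carrier added, radiochemical purity >98%). Organs were collected at 2, 30, 60 and 120 min. Activity is given as % injected dose per gram; stomach is given as % injected dose per organ. Values are the average of five mice ± standard deviation.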

Spleen [2] = experiment: Biodistribution in ddY mouse spleen at 37 KBq/100 ul, iv after 2 mins by gamma counting; format: ADME, organism-based; details: in vivo; how it was run: as §1
Heart [3] = experiment: Biodistribution in ddY mouse heart at 37 KBq/100 ul, iv after 60 mins by gamma counting; format: ADME, organism-based; details: in vivo, 1 h; how it was run: as §1
Liver [4] = experiment: Biodistribution in ddY mouse liver at 37 KBq/100 ul, iv after 120 mins by gamma counting; format: ADME, organism-based; details: in vivo, 2 h; how it was run: as §1
Brain [5] = experiment: Biodistribution in ddY mouse brain at 37 KBq/100 ul, iv after 2 mins by gamma counting; format: ADME, organism-based; details: in vivo; how it was run: as §1
Intestine [6] = experiment: Biodistribution in ddY mouse intestine at 37 KBq/100 ul, iv after 60 mins by gamma counting; format: ADME, organism-based; details: in vivo, 1 h; how it was run: as §1
Blood [7] = experiment: Biodistribution in ddY mouse blood at 37 KBq/100 ul, iv after 120 mins by gamma counting; format: ADME, organism-based; details: in vivo, 2 h; how it was run: as §1
Kidney [8] = experiment: Biodistribution in ddY mouse kidney at 37 KBq/100 ul, iv after 2 mins by gamma counting; format: ADME, organism-based; details: in vivo; how it was run: as §1
Heart [9] = experiment: Biodistribution in ddY mouse heart at 37 KBq/100 ul, iv after 120 mins by gamma counting; format: ADME, organism-based; details: in vivo, 2 h; how it was run: as §1
Lung [10] = experiment: Biodistribution in ddY mouse lung at 37 KBq/100 ul, iv after 2 mins by gamma counting; format: ADME, organism-based; details: in vivo; how it was run: as §1
[11] = Lipophilicity, log D of the compound; format: physicochemical; details: octanol/water
Intestine [12] = experiment: Biodistribution in ddY mouse intestine at 37 KBq/100 ul, iv after 30 mins by gamma counting; format: ADME, organism-based; details: in vivo, 0.5 h; how it was run: as §1
Stomach [13] = experiment: Biodistribution in ddY mouse stomach assessed per organ at 37 KBq/100 ul, iv after 120 mins by gamma counting; format: ADME, organism-based; details: in vivo, 2 h; how it was run: as §1
Brain [14] = experiment: Biodistribution in ddY mouse brain at 37 KBq/100 ul, iv after 30 mins by gamma counting; format: ADME, organism-based; details: in vivo, 0.5 h; how it was run: as §1
Stomach [15] = experiment: Biodistribution in ddY mouse stomach assessed per organ at 37 KBq/100 ul, iv after 60 mins by gamma counting; format: ADME, organism-based; details: in vivo, 1 h; how it was run: as §1
Stomach [16] = experiment: Biodistribution in ddY mouse stomach assessed per organ at 37 KBq/100 ul, iv after 30 mins by gamma counting; format: ADME, organism-based; details: in vivo, 0.5 h; how it was run: as §1
Blood [17] = experiment: Biodistribution in ddY mouse blood at 37 KBq/100 ul, iv after 30 mins by gamma counting; format: ADME, organism-based; details: in vivo, 0.5 h; how it was run: as §1
Blood [18] = experiment: Biodistribution in ddY mouse blood at 37 KBq/100 ul, iv after 2 mins by gamma counting; format: ADME, organism-based; details: in vivo; how it was run: as §1
Intestine [19] = experiment: Biodistribution in ddY mouse intestine at 37 KBq/100 ul, iv after 120 mins by gamma counting; format: ADME, organism-based; details: in vivo, 2 h; how it was run: as §1
Liver [20] = experiment: Biodistribution in ddY mouse liver at 37 KBq/100 ul, iv after 60 mins by gamma counting; format: ADME, organism-based; details: in vivo, 1 h; how it was run: as §1
Lung [21] = experiment: Biodistribution in ddY mouse lung at 37 KBq/100 ul, iv after 120 mins by gamma counting; format: ADME, organism-based; details: in vivo, 2 h; how it was run: as §1
Heart [22] = experiment: Biodistribution in ddY mouse heart at 37 KBq/100 ul, iv after 2 mins by gamma counting; format: ADME, organism-based; details: in vivo; how it was run: as §1
Intestine [23] = experiment: Biodistribution in ddY mouse intestine at 37 KBq/100 ul, iv after 2 mins by gamma counting; format: ADME, organism-based; details: in vivo; how it was run: as §1
Spleen [24] = experiment: Biodistribution in ddY mouse spleen at 37 KBq/100 ul, iv after 30 mins by gamma counting; format: ADME, organism-based; details: in vivo, 0.5 h; how it was run: as §1
Stomach [25] = experiment: Biodistribution in ddY mouse stomach assessed per organ at 37 KBq/100 ul, iv after 2 mins by gamma counting; format: ADME, organism-based; details: in vivo; how it was run: as §1
Heart [26] = experiment: Biodistribution in ddY mouse heart at 37 KBq/100 ul, iv after 30 mins by gamma counting; format: ADME, organism-based; details: in vivo, 0.5 h; how it was run: as §1
Brain [27] = experiment: Biodistribution in ddY mouse brain at 37 KBq/100 ul, iv after 120 mins by gamma counting; format: ADME, organism-based; details: in vivo, 2 h; how it was run: as §1
Liver [28] = experiment: Biodistribution in ddY mouse liver at 37 KBq/100 ul, iv after 30 mins by gamma counting; format: ADME, organism-based; details: in vivo, 0.5 h; how it was run: as §1
Spleen [29] = experiment: Biodistribution in ddY mouse spleen at 37 KBq/100 ul, iv after 60 mins by gamma counting; format: ADME, organism-based; details: in vivo, 1 h; how it was run: as §1
Kidney [30] = experiment: Biodistribution in ddY mouse kidney at 37 KBq/100 ul, iv after 30 mins by gamma counting; format: ADME, organism-based; details: in vivo, 0.5 h; how it was run: as §1
Kidney [31] = experiment: Biodistribution in ddY mouse kidney at 37 KBq/100 ul, iv after 120 mins by gamma counting; format: ADME, organism-based; details: in vivo, 2 h; how it was run: as §1
Brain [32] = experiment: Biodistribution in ddY mouse brain at 37 KBq/100 ul, iv after 60 mins by gamma counting; format: ADME, organism-based; details: in vivo, 1 h; how it was run: as §1
Lung [33] = experiment: Biodistribution in ddY mouse lung at 37 KBq/100 ul, iv after 30 mins by gamma counting; format: ADME, organism-based; details: in vivo, 0.5 h; how it was run: as §1
Blood [34] = experiment: Biodistribution in ddY mouse blood at 37 KBq/100 ul, iv after 60 mins by gamma counting; format: ADME, organism-based; details: in vivo, 1 h; how it was run: as §1
Brain [35] = experiment: Ratio of drug uptake after 2 mins to drug uptake in 120 mins in ddY mouse brain at 37 KBq/100 ul, iv; format: ADME, organism-based; details: in vivo
How it was run: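 Brain uptake (% injected dose per gram) in normal ddY mice after iv injection of the 125I-labelled ligand. The value is the brain 2 min / brain 120 min ratio, from five mice per time point.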

Lung [36] = experiment: Biodistribution in ddY mouse lung at 37 KBq/100 ul, iv after 60 mins by gamma counting; format: ADME, organism-based; details: in vivo, 1 h; how it was run: as §1
Spleen [37] = experiment: Biodistribution in ddY mouse spleen at 37 KBq/100 ul, iv after 120 mins by gamma counting; format: ADME, organism-based; details: in vivo, 2 h; how it was run: as §1
Liver [38] = experiment: Biodistribution in ddY mouse liver at 37 KBq/100 ul, iv after 2 mins by gamma counting; format: ADME, organism-based; details: in vivo; how it was run: as §1
[39] = Displacement of [125I]IMPY from amyloid beta (1-42) after 2 hrs by gamma counting
How it was run: (§2)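 Competition binding against [125I]IMPY on aggregated Aβ1-42, with inhibition curves built from the test ligand displacing the radioligand.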

[40] = Binding affinity to amyloid beta (1-42) after 2 hrs by gamma counting; how it was run: as §2
[41] = target: Amyloid-beta precursor protein (Homo sapiens) (UniProt P05067); experiment: Binding affinity to amyloid beta (1-42) plaque in brain of patient with Alzheimer's disease at 185 KBq/100ul after 1 hr by immunofluorescence staining method; format: tissue-based; details: tested as the 125I-labelled form
How it was run: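 In vitro autoradiography with the 125I-labelled ligand on brain sections from an Alzheimer's disease patient. Plaque presence and distribution were confirmed by immunohistochemical staining with a monoclonal Aβ antibody.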

Mus musculus = organism: Mus musculus; experiment: Binding affinity to amyloid beta plaque in APP/PS1 transgenic C57BL/6 mouse brain cortex at 185 KBq/100 ul after 1 hr by thioflavin S-fluorescence staining method; format: tissue-based; details: C57BL6, tested as the 125I-labelled form

Sequence of Amyloid-beta precursor protein (Homo sapiens) (P05067 whole entry): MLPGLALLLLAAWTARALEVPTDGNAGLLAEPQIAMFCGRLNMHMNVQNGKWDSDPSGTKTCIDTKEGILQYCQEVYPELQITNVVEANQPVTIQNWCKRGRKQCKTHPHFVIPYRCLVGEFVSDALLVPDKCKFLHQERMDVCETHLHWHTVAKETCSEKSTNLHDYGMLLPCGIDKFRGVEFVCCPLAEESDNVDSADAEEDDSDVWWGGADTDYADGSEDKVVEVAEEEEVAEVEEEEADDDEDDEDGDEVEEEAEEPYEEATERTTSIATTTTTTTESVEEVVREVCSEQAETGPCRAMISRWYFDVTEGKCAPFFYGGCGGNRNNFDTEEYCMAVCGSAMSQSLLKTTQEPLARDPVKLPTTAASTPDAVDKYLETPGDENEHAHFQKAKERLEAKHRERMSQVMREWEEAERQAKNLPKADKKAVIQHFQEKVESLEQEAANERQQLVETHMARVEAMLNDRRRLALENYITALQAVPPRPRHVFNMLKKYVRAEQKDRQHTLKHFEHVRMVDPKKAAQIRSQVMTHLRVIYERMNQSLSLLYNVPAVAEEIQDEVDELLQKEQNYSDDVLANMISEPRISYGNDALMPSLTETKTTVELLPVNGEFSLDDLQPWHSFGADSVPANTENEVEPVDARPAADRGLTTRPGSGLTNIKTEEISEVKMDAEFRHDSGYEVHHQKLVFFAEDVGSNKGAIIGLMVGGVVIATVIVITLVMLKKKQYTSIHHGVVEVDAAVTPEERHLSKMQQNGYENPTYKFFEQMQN

Structure (SMILES): CN(C)c1ccc(-c2cnc3cc([125I])ccc3n2)cc1
- Drug uptake (Kidney [1]): 6.68 % ID/g
- Drug uptake (Spleen [2]): 5.69 % ID/g
- Drug uptake (Heart [3]): 2.17 % ID/g
- Drug uptake (Liver [4]): 7.53 % ID/g
- Drug uptake (Brain [5]): 6.03 % ID/g
- Drug uptake (Intestine [6]): 22.5 % ID/g
- Drug uptake (Blood [7]): 1.88 % ID/g
- Drug uptake (Kidney [8]): 19.67 % ID/g
- Drug uptake (Heart [9]): 1.22 % ID/g
- Drug uptake (Lung [10]): 14.53 % ID/g
- logD [11]: 4.02
- Drug uptake (Intestine [12]): 18.62 % ID/g
- Drug uptake (Stomach [13]): 8.62 %ID
- Drug uptake (Brain [14]): 5.21 % ID/g
- Drug uptake (Stomach [15]): 5.39 %ID
- Drug uptake (Stomach [16]): 3.28 %ID
- Drug uptake (Blood [17]): 2.88 % ID/g
- Drug uptake (Blood [18]): 4.71 % ID/g
- Drug uptake (Intestine [19]): 16.93 % ID/g
- Drug uptake (Liver [20]): 12.5 % ID/g
- Drug uptake (Lung [21]): 1.95 % ID/g
- Drug uptake (Heart [22]): 14.91 % ID/g
- Drug uptake (Intestine [23]): 3.43 % ID/g
- Drug uptake (Spleen [24]): 2.82 % ID/g
- Drug uptake (Stomach [25]): 2.06 %ID
- Drug uptake (Heart [26]): 2.53 % ID/g
- Drug uptake (Brain [27]): 1.12 % ID/g
- Drug uptake (Liver [28]): 15.73 % ID/g
- Drug uptake (Spleen [29]): 2.22 % ID/g
- Drug uptake (Kidney [30]): 8.76 % ID/g
- Drug uptake (Kidney [31]): 3.96 % ID/g
- Drug uptake (Brain [32]): 2.91 % ID/g
- Drug uptake (Lung [33]): 3.99 % ID/g
- Drug uptake (Blood [34]): 2.98 % ID/g
- Ratio (Brain [35]): 5.38
- Drug uptake (Lung [36]): 3.53 % ID/g
- Drug uptake (Spleen [37]): 1.17 % ID/g
- Drug uptake (Liver [38]): 30.49 % ID/g

Structure (SMILES): CNc1ccc2cc(-c3ccc(OCCOCCOCCF)cc3)ccc2c1
- Ki [39]: 1.6 nM

Structure (SMILES): CN(C)c1ccc(-c2cn3cc([123I])ccc3n2)cc1
- Kd [40]: 0.43 nM

Structure (SMILES): CNc1ccc(-c2ccc3cc(OCCOCCOCCF)ccc3c2)cc1
- Ki [39]: 3 nM

Structure (SMILES): CN(C)c1ccc(-c2cnc3cc(Br)ccc3n2)cc1
- Ki [39]: 2.6 nM

Structure (SMILES): CNc1ccc(-c2cnc3cc(I)ccc3n2)cc1
- Ki [39]: 7.7 nM

Structure (SMILES): CN(C)c1ccc(-c2cnc3cc(I)ccc3n2)cc1
- Activity [41]: Active
- Ki [39]: 4.1 nM
- Activity (Mus musculus): Active

Structure (SMILES): Nc1ccc(-c2cnc3cc(I)ccc3n2)cc1
- Ki [39]: 10.7 nM
